Test results: ChEMBL document CHEMBL1137146, “Thiourea inhibitors of herpesviruses. Part 3: Inhibitors of varicella zoster virus” (Bioorg Med Chem Lett, 2004)

What follows are molecules tested on Human alphaherpesvirus 3 (assay: inhibitory concentration against Varicella zoster virus). Conditions: not given.
Format: functional, organism-based
How it was run: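 Compounds serially diluted and tested in duplicate against VZV. IC50 obtained by curve fitting with a sigmoidal Hill slope (0–100) model. The rest of the assay procedure follows earlier published work and is not given here.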

| IC50 [nM] | Compound |
| --- | --- |
| 700 | C[C@@H](NC(=S)Nc1ccc(NC(=O)c2ccccc2F)cc1)c1ccccc1 (stereo in doubt; 9) |
| > 19100 | C[C@@H](NC(=S)Nc1ccc(NC(=O)c2ccccc2F)cc1)c1ccccc1 (stereo in doubt; 10) |
| 130 | C[C@@H](NC(=S)Nc1ccc(NC(=O)c2ccccc2F)cc1)c1ccc(Br)cc1 (stereo in doubt; 11) |
| 49100 | C[C@@H](NC(=S)Nc1ccc(NC(=O)c2ccccc2F)cc1)c1ccc(Br)cc1 (stereo in doubt; 12) |

Same assay, conditions: Human alphaherpesvirus 3

| IC50 [nM] | Compound |
| --- | --- |
| 110 | CC(/N=C(\S)Nc1ccc(NC(=O)c2ccccc2F)c(C#N)c1)c1cc2ccccc2o1 (stereo not drawn) |
| 600 | CC(/N=C(\S)Nc1ccc(NC(=O)c2ccccc2F)cc1)c1ccc(F)cc1 (stereo not drawn) |
| 70 | CC(/N=C(\S)Nc1cc(Br)c(NC(=O)c2ccccc2F)c(Br)c1)c1ccc(F)cc1 (stereo not drawn) |
| 30 | CC(NC(=O)Nc1ccc(NC(=O)c2ccccc2F)c(C#N)c1)c1ccc(F)cc1 (stereo not drawn) |
| 110 | CC(/N=C(\S)Nc1ccc(NC(=O)c2ccccc2F)c(C#N)c1)c1ccc(F)cc1 (stereo not drawn) |
| 180 | CC(/N=C(\S)Nc1ccc(NC(=O)c2cc3ccccc3cn2)cc1)c1ccc(F)cc1 (stereo not drawn) |
| 110 | CC(NC(=O)Nc1ccc(NC(=O)c2ccccc2F)c(C#N)c1)c1cc2ccccc2o1 (stereo not drawn) |
| 210 | CC(/N=C(\S)Nc1ccc(NC(=O)c2ccccc2F)cc1)c1ccc(Cl)cc1 (stereo not drawn) |
| 90 | CC(/N=C(\S)Nc1ccc(NC(=O)c2ccc3ccccc3n2)cc1)c1ccc(F)cc1 (stereo not drawn) |
| 1540 | COc1cc(NC(=O)c2ccccc2F)ccc1/N=C(\S)NC(C)c1ccc(F)cc1 (stereo not drawn) |
| 120 | Cc1cc(N/C(S)=N/C(C)c2ccc(F)cc2)ccc1NC(=O)c1ccccc1F (stereo not drawn) |
| 990 | Cc1cc(NC(=O)c2ccccc2F)ccc1N/C(S)=N/C(C)c1ccc(F)cc1 (stereo not drawn) |
| 1370 | CC(/N=C(\S)Nc1ccc(NC(=O)c2ccccc2F)cc1Cl)c1ccc(F)cc1 (stereo not drawn) |
| 9480 | CC(/N=C(\S)Nc1ccc(NC(=O)c2ccccc2F)cc1)c1c[nH]c2ccccc12 (stereo not drawn) |
| 9700 | CC(C)(/N=C(\S)Nc1ccc(NC(=O)c2ccccc2F)cc1)c1ccccc1 |
| 1300 | CC(NC(=S)Nc1ccc(NC(=O)c2ccccc2F)cc1)c1ccccc1 (stereo not drawn) |
| 180 | CC(/N=C(\S)Nc1ccc(NC(=O)c2ccccc2F)cc1)c1cc2ccccc2o1 (stereo not drawn) |
| 190 | CC(/N=C(\S)Nc1ccc(-c2cc(-c3ccnc4ccccc34)no2)cc1)c1ccc(F)cc1 (stereo not drawn) |
| 4510 | CC(/N=C(\S)Nc1ccc(NC(=O)c2ccccc2F)cc1)c1ccc2ccccc2c1 (stereo not drawn) |
| > 26300 | O=C(Nc1ccc(N/C(S)=N/Cc2ccccc2)cc1)c1ccccc1F |
| > 17600 | CCC(/N=C(\S)Nc1ccc(NC(=O)c2ccccc2F)cc1)c1ccc(F)cc1 (stereo not drawn) |
| 570 | CCOc1cc(N/C(S)=N/C(C)c2ccc(F)cc2)ccc1NC(=O)c1ccccc1F (stereo not drawn) |
| 190 | CC(/N=C(\S)Nc1ccc(-c2cc(Cc3ccccc3)no2)cc1)c1ccc(F)cc1 (stereo not drawn) |
| 60 | CC(/N=C(\S)Nc1ccc(NC(=O)c2ccccc2F)c(C(F)(F)F)c1)c1ccc(F)cc1 (stereo not drawn) |
| 420 | CC(NC(=S)Nc1ccc(NC(=O)c2ccccc2F)cc1)c1ccc(Br)cc1 (stereo not drawn) |
| 90 | COc1cc(N/C(S)=N/C(C)c2ccc(F)cc2)ccc1NC(=O)c1ccccc1F (stereo not drawn) |
| 960 | CC(/N=C(\S)Nc1ccc(NC(=O)c2ccccc2F)cc1)c1ccc(C#N)cc1 (stereo not drawn) |
| 190 | COc1ccccc1C(=O)Nc1ccc(N/C(S)=N/C(C)c2ccc(F)cc2)cc1 (stereo not drawn) |
| 3560 | CC(/N=C(\S)Nc1ccc(NC(=O)c2ccccc2F)cc1)c1csc2ccccc12 (stereo not drawn) |
